According to PMC3128788 (Nuclear medicine and biology, 2011):
Marks after values point to notes of the source that are not given here. Values belong to the compound of their own block, whether it stands above or below them.

Tests used:
[1] = target: D3 dopamine receptors (transfected HEK cells) (Homo sapiens, UniProt P35462); test: Whole cell forskolin-dependent adenylyl cyclase inhibition assay, D3; type: cell-based; settings: for Functional classification at D3 dopamine receptors: compared to quinpirole
[2] = target: D2 dopamine receptors (transfected HEK cells) (Homo sapiens, UniProt P14416); test: Whole cell forskolin-dependent adenylyl cyclase inhibition assay, D2; type: cell-based; settings: intrinsic activity
How it was run: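 Transfected HEK cells were prelabelled with 2,8-3H-adenine in serum-free medium for 75 min at 37 °C. They were then incubated with test compound in serum-free medium containing 0.1 mM 3-isobutyl-1-methylxanthine for 20 min at 37 °C. The reaction was stopped with a solution of 10% trichloroacetic acid and 1 mM cyclic AMP, and accumulated 3H-cyclic AMP was measured.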

[3] = type: in vivo, male Sprague Dawley rats; settings: for Blood %ID/gram, 5 min CycA / Bone %ID/gram, 5 min CycA / Fat %ID/gram, 5 min CycA / Kidney %ID/gram, 5 min CycA / Liver %ID/gram, 5 min CycA / Lung %ID/gram, 5 min CycA / Muscle %ID/gram, 5 min CycA / Total brain %ID/gram, 5 min CycA / Blood %ID/gram, 30 min CycA / Bone %ID/gram, 30 min CycA / Fat %ID/gram, 30 min CycA / Kidney %ID/gram, 30 min CycA / Liver %ID/gram, 30 min CycA / Lung %ID/gram, 30 min CycA / Muscle %ID/gram, 30 min CycA / Total brain %ID/gram, 30 min CycA: CycA […] mg/kg i.v. 30 min before tracer; for Blood %ID/gram, 5 min CycA / Bone %ID/gram, 5 min CycA / Fat %ID/gram, 5 min CycA / Kidney %ID/gram, 5 min CycA / Liver %ID/gram, 5 min CycA / Lung %ID/gram, 5 min CycA / Muscle %ID/gram, 5 min CycA / Total brain %ID/gram, 5 min CycA / Blood %ID/gram, 5 min No Rx / Bone %ID/gram, 5 min No Rx / Fat %ID/gram, 5 min No Rx / Kidney %ID/gram, 5 min No Rx / Liver %ID/gram, 5 min No Rx / Lung %ID/gram, 5 min No Rx / Muscle %ID/gram, 5 min No Rx / Total brain %ID/gram, 5 min No Rx: 5 min post-injection; for Blood %ID/gram, 30 min CycA / Bone %ID/gram, 30 min CycA / Fat %ID/gram, 30 min CycA / Kidney %ID/gram, 30 min CycA / Liver %ID/gram, 30 min CycA / Lung %ID/gram, 30 min CycA / Muscle %ID/gram, 30 min CycA / Total brain %ID/gram, 30 min CycA / Blood %ID/gram, 30 min No Rx / Bone %ID/gram, 30 min No Rx / Fat %ID/gram, 30 min No Rx / Kidney %ID/gram, 30 min No Rx / Liver %ID/gram, 30 min No Rx / Lung %ID/gram, 30 min No Rx / Muscle %ID/gram, 30 min No Rx / Total brain %ID/gram, 30 min No Rx: 30 min post-injection; for Blood %ID/gram, 5 min No Rx / Bone %ID/gram, 5 min No Rx / Fat %ID/gram, 5 min No Rx / Kidney %ID/gram, 5 min No Rx / Liver %ID/gram, 5 min No Rx / Lung %ID/gram, 5 min No Rx / Muscle %ID/gram, 5 min No Rx / Total brain %ID/gram, 5 min No Rx / Blood %ID/gram, 30 min No Rx / Bone %ID/gram, 30 min No Rx / Fat %ID/gram, 30 min No Rx / Kidney %ID/gram, 30 min No Rx / Liver %ID/gram, 30 min No Rx / Lung %ID/gram, 30 min No Rx / Muscle %ID/gram, 30 min No Rx / Total brain %ID/gram, 30 min No Rx: control rats, i.v.; for Bone activity levels from 5 min to 30 min (metabolic defluorination): normal rats; for Blood CycA:No Rx / Bone CycA:No Rx / Fat CycA:No Rx / Kidney CycA:No Rx / Liver CycA:No Rx / Lung CycA:No Rx / Muscle CycA:No Rx / Total brain CycA:No Rx: ratio of tracer uptake in CycA versus control group 30 min post injection
[4] = target: human D3 dopamine receptors expressed in HEK 293 cells (Homo sapiens, UniProt P35462); test: Dopamine receptor filtration binding assay, [125I]-IABN competition, D3; settings: mean Ki ± S.E.M., [125I]-IABN, HEK 293 membranes; unit printed in b5 only
Chain of human D3 dopamine receptors expressed in HEK 293 cells (P35462 whole entry): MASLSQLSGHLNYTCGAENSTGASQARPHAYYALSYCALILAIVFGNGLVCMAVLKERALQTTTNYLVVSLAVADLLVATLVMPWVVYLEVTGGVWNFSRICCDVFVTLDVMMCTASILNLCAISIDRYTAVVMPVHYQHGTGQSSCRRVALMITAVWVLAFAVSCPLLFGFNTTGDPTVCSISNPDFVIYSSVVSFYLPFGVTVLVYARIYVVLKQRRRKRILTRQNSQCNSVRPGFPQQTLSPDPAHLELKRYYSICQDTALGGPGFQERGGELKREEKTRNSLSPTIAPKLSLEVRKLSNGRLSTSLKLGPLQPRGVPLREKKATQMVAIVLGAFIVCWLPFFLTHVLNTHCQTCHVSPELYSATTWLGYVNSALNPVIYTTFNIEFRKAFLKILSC

Chain of D3 dopamine receptors (transfected HEK cells) (P35462 whole entry): as above
Chain of D2 dopamine receptors (transfected HEK cells) (P14416 whole entry): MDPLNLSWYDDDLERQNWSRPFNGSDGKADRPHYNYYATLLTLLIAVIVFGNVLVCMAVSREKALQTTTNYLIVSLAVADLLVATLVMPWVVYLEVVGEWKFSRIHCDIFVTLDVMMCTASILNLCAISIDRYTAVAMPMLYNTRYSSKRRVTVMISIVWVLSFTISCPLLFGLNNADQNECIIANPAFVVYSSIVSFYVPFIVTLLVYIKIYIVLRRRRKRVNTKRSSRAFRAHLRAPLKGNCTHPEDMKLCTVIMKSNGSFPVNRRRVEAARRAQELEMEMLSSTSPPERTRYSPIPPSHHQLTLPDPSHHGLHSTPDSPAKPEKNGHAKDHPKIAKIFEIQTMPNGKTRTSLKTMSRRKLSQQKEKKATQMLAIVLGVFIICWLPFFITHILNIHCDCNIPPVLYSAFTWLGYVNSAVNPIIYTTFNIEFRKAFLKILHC

Functional classification at D3 dopamine receptors [1]: weak partial agonist | %IA D3 ([1]; intrinsic activity, compared to the full agonist quinpirole): 34.4 ± 1.7% | %IA D2 [2]: 29.3 ± 7.3%
SMILES: O=C(NCCCCN1CCN(c2ccccc2OCCF)CC1)c1ccc(-c2ccsc2)cc1 [Compound 9, N-(4-(4-(2-(2-fluoroethoxy)phenyl)piperazin-1-yl)butyl)-4-(thiophen-3-yl)benzamide]

Blood %ID/gram, 5 min CycA [3]: 0.109 ± 0.009 %ID/gram | Bone %ID/gram, 5 min CycA [3]: 0.288 ± 0.008 %ID/gram | Fat %ID/gram, 5 min CycA [3]: 0.116 ± 0.004 %ID/gram | Kidney %ID/gram, 5 min CycA [3]: 2.235 ± 0.175 %ID/gram | Liver %ID/gram, 5 min CycA [3]: 1.770 ± 0.584 %ID/gram | Lung %ID/gram, 5 min CycA [3]: 1.893 ± 0.158 %ID/gram | Muscle %ID/gram, 5 min CycA [3]: 0.184 ± 0.014 %ID/gram | Total brain %ID/gram, 5 min CycA [3]: 0.895 ± 0.063 %ID/gram | Blood %ID/gram, 30 min CycA [3]: 0.062 ± 0.018 %ID/gram | Bone %ID/gram, 30 min CycA [3]: 0.599 ± 0.152 %ID/gram | Fat %ID/gram, 30 min CycA [3]: 0.115 ± 0.030 %ID/gram | Kidney %ID/gram, 30 min CycA [3]: 2.548 ± 0.490 %ID/gram | Liver %ID/gram, 30 min CycA [3]: 2.431 ± 0.365 %ID/gram | Lung %ID/gram, 30 min CycA [3]: 1.154 ± 0.102 %ID/gram | Muscle %ID/gram, 30 min CycA [3]: 0.154 ± 0.038 %ID/gram | Total brain %ID/gram, 30 min CycA [3]: 0.970 ± 0.077 %ID/gram | Increase in brain uptake after CycA administration at 5 min ([3]; CycA pretreated versus control rats, 5 min post injection): 5.0 fold | Blood %ID/gram, 5 min No Rx [3]: 0.079 ± 0.006 %ID/gram | Bone %ID/gram, 5 min No Rx [3]: 0.490 ± 0.033 %ID/gram | Fat %ID/gram, 5 min No Rx [3]: 0.101 ± 0.046 %ID/gram | Kidney %ID/gram, 5 min No Rx [3]: 2.939 ± 0.544 %ID/gram | Liver %ID/gram, 5 min No Rx [3]: 2.124 ± 0.113 %ID/gram | Lung %ID/gram, 5 min No Rx [3]: 2.432 ± 0.211 %ID/gram | Muscle %ID/gram, 5 min No Rx [3]: 0.099 ± 0.007 %ID/gram | Total brain %ID/gram, 5 min No Rx [3]: 0.178 ± 0.030 %ID/gram | Blood %ID/gram, 30 min No Rx [3]: 0.046 ± 0.008 %ID/gram | Bone %ID/gram, 30 min No Rx [3]: 0.882 ± 0.153 %ID/gram | Fat %ID/gram, 30 min No Rx [3]: 0.095 ± 0.017 %ID/gram | Kidney %ID/gram, 30 min No Rx [3]: 2.710 ± 0.235 %ID/gram | Liver %ID/gram, 30 min No Rx [3]: 2.134 ± 0.313 %ID/gram | Lung %ID/gram, 30 min No Rx [3]: 1.553 ± 0.179 %ID/gram | Muscle %ID/gram, 30 min No Rx [3]: 0.111 ± 0.006 %ID/gram | Total brain %ID/gram, 30 min No Rx [3]: 0.180 ± 0.006 %ID/gram | Bone activity levels from 5 min to 30 min (metabolic defluorination) [3]: two-fold increase | Blood CycA:No Rx [3]: 1.35 | Bone CycA:No Rx [3]: 0.68 | Fat CycA:No Rx [3]: 1.20 | Kidney CycA:No Rx [3]: 0.94 | Liver CycA:No Rx [3]: 1.14 | Lung CycA:No Rx [3]: 0.74 | Muscle CycA:No Rx [3]: 1.38 | Total brain CycA:No Rx [3]: 5.38 ^g
SMILES: CN(C)c1ccc(C(=O)NCCCCN2CCN(c3ccccc3OCC[18F])CC2)cc1 [[^18F]8, 4-(dimethylamino)-N-(4-(4-(2-(2-[^18F]fluoroethoxy)phenyl)piperazin-1-yl)butyl)benzamide]

Functional classification at D3 dopamine receptors [1]: weak partial agonist/antagonist | D3 (Ki) [4]: subnanomolar | %IA D2 [2]: 34 ± 3%
SMILES: COc1ccccc1N1CCN(CCCCNC(=O)c2ccc(N(C)C)cc2)CC1 [Compound 6, 4-(dimethylamino)-N-(4-(4-(2-methoxyphenyl)piperazin-1-yl)butyl)benzamide]

Blood %ID/gram, 5 min CycA [3]: 0.098 ± 0.009 %ID/gram | Bone %ID/gram, 5 min CycA [3]: 0.162 ± 0.030 g %ID/gram | Fat %ID/gram, 5 min CycA [3]: 0.046 ± 0.028 %ID/gram | Kidney %ID/gram, 5 min CycA [3]: 1.913 ± 0.037 %ID/gram | Liver %ID/gram, 5 min CycA [3]: 1.478 ± 0.336 %ID/gram | Lung %ID/gram, 5 min CycA [3]: 3.356 ± 0.261 %ID/gram | Muscle %ID/gram, 5 min CycA [3]: 0.097 ± 0.0417 %ID/gram | Total brain %ID/gram, 5 min CycA [3]: 0.725 ± 0.022 %ID/gram | Blood %ID/gram, 30 min CycA [3]: 0.109 ± 0.019 %ID/gram | Bone %ID/gram, 30 min CycA [3]: 0.143 ± 0.016 %ID/gram | Fat %ID/gram, 30 min CycA [3]: 0.093 ± 0.017 %ID/gram | Kidney %ID/gram, 30 min CycA [3]: 1.397 ± 0.260 %ID/gram | Liver %ID/gram, 30 min CycA [3]: 1.039 ± 0.124 %ID/gram | Lung %ID/gram, 30 min CycA [3]: 1.063 ± 0.182 %ID/gram | Muscle %ID/gram, 30 min CycA [3]: 0.108 ± 0.014 %ID/gram | Total brain %ID/gram, 30 min CycA [3]: 0.504 ± 0.023 %ID/gram | Blood %ID/gram, 5 min No Rx [3]: 0.082 ± 0.027 %ID/gram | Bone %ID/gram, 5 min No Rx [3]: 0.253 ± 0.001 %ID/gram | Fat %ID/gram, 5 min No Rx [3]: 0.028 ± 0.003 %ID/gram | Kidney %ID/gram, 5 min No Rx [3]: 2.485 ± 0.608 %ID/gram | Liver %ID/gram, 5 min No Rx [3]: 1.430 ± 0.221 %ID/gram | Lung %ID/gram, 5 min No Rx [3]: 4.026 ± 1.177 %ID/gram | Muscle %ID/gram, 5 min No Rx [3]: 0.083 ± 0.009 %ID/gram | Total brain %ID/gram, 5 min No Rx [3]: 0.118 ± 0.001 %ID/gram | Blood %ID/gram, 30 min No Rx [3]: 0.104 ± 0.010 %ID/gram | Bone %ID/gram, 30 min No Rx [3]: 0.220 ± 0.0494 %ID/gram | Fat %ID/gram, 30 min No Rx [3]: 0.091 ± 0.0029 %ID/gram | Kidney %ID/gram, 30 min No Rx [3]: 1.363 ± 0.0359 %ID/gram | Liver %ID/gram, 30 min No Rx [3]: 1.162 ± 0.1400 %ID/gram | Lung %ID/gram, 30 min No Rx [3]: 1.313 ± 0.3574 %ID/gram | Muscle %ID/gram, 30 min No Rx [3]: 0.083 ± 0.0139 %ID/gram | Total brain %ID/gram, 30 min No Rx [3]: 0.095 ± 0.0208 %ID/gram | Bone activity levels from 5 min to 30 min (metabolic defluorination) [3]: No accumulation | Blood CycA:No Rx [3]: 1.05 | Bone CycA:No Rx [3]: 0.65 | Fat CycA:No Rx [3]: 1.02 | Kidney CycA:No Rx [3]: 1.03 | Liver CycA:No Rx [3]: 0.89 | Lung CycA:No Rx [3]: 0.81 | Muscle CycA:No Rx [3]: 1.24 | Total brain CycA:No Rx [3]: 5.33 ^h
SMILES: O=C(NCCCCN1CCN(c2ccccc2OCC[18F])CC1)c1ccc(-c2ccsc2)cc1 [[^18F]9, N-(4-(4-(2-(2-[^18F]fluoroethoxy)phenyl)piperazin-1-yl)butyl)-4-(thiophen-3-yl)benzamide]
